Data reported in ChEMBL document CHEMBL1151428, “Capability of 11 antipneumococcal antibiotics to select for resistance by multistep and single-step methodologies” (2007).
Values after ≈ are worked out from the molar mass of the structure shown.

What was measured:
Format in all cases: functional
Streptococcus pneumoniae [1] = test: Antimicrobial activity against drug-resistant Streptococcus pneumoniae isolate 3665 after 38 passages with moxifloxacin measured after 10 antibiotic-free subculture by multi-step resistance selection technique
Streptococcus pneumoniae [2] = test: Antimicrobial activity against drug-resistant Streptococcus pneumoniae isolate 37 after 14 passages with Telithromycin measured after 10 antibiotic-free subculture by multi-step resistance selection technique
Streptococcus pneumoniae [3] = test: Antimicrobial activity against drug-resistant Streptococcus pneumoniae isolate 1635 after 49 passages with clarithromycin measured after 10 antibiotic-free subculture by multi-step resistance selection technique
Streptococcus pneumoniae [4] = test: Antimicrobial activity against drug-resistant Streptococcus pneumoniae isolate 1077 after 29 passages with azithromycin measured after 10 antibiotic-free subculture by multi-step resistance selection technique
Method in brief: (§1)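 Mutants selected by daily broth passage in subinhibitory drug in cation-adjusted Mueller-Hinton broth with 5% lysed horse blood. Stability was tested by 10 daily passages on blood agar without antibiotic, then macrodilution MIC.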

Streptococcus pneumoniae [5] = test: Antimicrobial activity against drug-resistant Streptococcus pneumoniae isolate 1635 after 50 passages by multi-step resistance selection technique
Method in brief: (§2)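 Daily serial passage in subinhibitory drug levels in 1 ml cation-adjusted Mueller-Hinton broth with 5% lysed horse blood; fresh broth for tigecycline. Each day, 10 μl were taken from the tube one to two dilutions below the MIC whose turbidity matched the growth control, and used to set the next MIC. MIC by macrodilution.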

Streptococcus pneumoniae [6] = test: Antimicrobial activity against drug-resistant Streptococcus pneumoniae isolate 3274 by NCCLS M7-A7 method
Streptococcus pneumoniae [7] = test: Antimicrobial activity against drug-resistant Streptococcus pneumoniae isolate 3676 by NCCLS M7-A7 method
Streptococcus pneumoniae [8] = test: Antimicrobial activity against drug-resistant Streptococcus pneumoniae isolate 3243 by NCCLS M7-A7 method
Streptococcus pneumoniae [9] = test: Antimicrobial activity against drug-resistant Streptococcus pneumoniae isolate 3665 by NCCLS M7-A7 method
Streptococcus pneumoniae [10] = test: Antimicrobial activity against drug-resistant Streptococcus pneumoniae isolate 1076 after 35 passages with moxifloxacin measured after 10 antibiotic-free subculture by multi-step resistance selection technique; method in brief: as §1
Streptococcus pneumoniae [11] = test: Antimicrobial activity against drug-resistant Streptococcus pneumoniae isolate 24 by NCCLS M7-A7 method
Streptococcus pneumoniae [12] = test: Antimicrobial activity against drug-resistant Streptococcus pneumoniae isolate 3665 after 14 passages with Telithromycin measured after 10 antibiotic-free subculture by multi-step resistance selection technique
Streptococcus pneumoniae [13] = test: Antimicrobial activity against drug-resistant Streptococcus pneumoniae isolate 1635 after 14 passages with clindamycin measured after 10 antibiotic-free subculture by multi-step resistance selection technique
Streptococcus pneumoniae [14] = test: Antimicrobial activity against drug-resistant Streptococcus pneumoniae isolate 3009 after 18 passages with levofloxacin measured after 10 antibiotic-free subculture by multi-step resistance selection technique; method in brief: as §1
Streptococcus pneumoniae [15] = test: Antimicrobial activity against drug-resistant Streptococcus pneumoniae isolate 3665 after 26 passages with clarithromycin measured after 10 antibiotic-free subculture by multi-step resistance selection technique
Streptococcus pneumoniae [16] = test: Antimicrobial activity against drug-resistant Streptococcus pneumoniae isolate 24 after 50 passages with moxifloxacin measured after 10 antibiotic-free subculture by multi-step resistance selection technique; method in brief: as §1
Streptococcus pneumoniae [17] = test: Antimicrobial activity against drug-resistant Streptococcus pneumoniae isolate 2527 after 14 passages with gemifloxacin measured after 10 antibiotic-free subculture by multi-step resistance selection technique; method in brief: as §1
Streptococcus pneumoniae [18] = test: Antimicrobial activity against drug-resistant Streptococcus pneumoniae isolate 3243 after 20 passages with moxifloxacin measured after 10 antibiotic-free subculture by multi-step resistance selection technique; method in brief: as §1
Streptococcus pneumoniae [19] = test: Antimicrobial activity against drug-resistant Streptococcus pneumoniae isolate 2527 by NCCLS M7-A7 method
Streptococcus pneumoniae [20] = test: Antimicrobial activity against drug-resistant Streptococcus pneumoniae isolate 3243 after 33 passages with azithromycin measured after 10 antibiotic-free subculture by multi-step resistance selection technique; method in brief: as §1
Streptococcus pneumoniae [21] = test: Antimicrobial activity against drug-resistant Streptococcus pneumoniae isolate 3676 after 14 passages with Telithromycin measured after 10 antibiotic-free subculture by multi-step resistance selection technique
Streptococcus pneumoniae [22] = test: Antimicrobial activity against drug-resistant Streptococcus pneumoniae isolate 24 after 14 passages with Telithromycin measured after 10 antibiotic-free subculture by multi-step resistance selection technique; method in brief: as §1
Streptococcus pneumoniae [23] = test: Antimicrobial activity against drug-resistant Streptococcus pneumoniae isolate 3676 after 50 passages with moxifloxacin measured after 10 antibiotic-free subculture by multi-step resistance selection technique
Streptococcus pneumoniae [24] = test: Antimicrobial activity against drug-resistant Streptococcus pneumoniae isolate 3413 by NCCLS M7-A7 method
Streptococcus pneumoniae [25] = test: Antimicrobial activity against drug-resistant Streptococcus pneumoniae isolate 3009 by NCCLS M7-A7 method
Streptococcus pneumoniae [26] = test: Antimicrobial activity against drug-resistant Streptococcus pneumoniae isolate 3676 after 44 passages with clarithromycin measured after 10 antibiotic-free subculture by multi-step resistance selection technique
Streptococcus pneumoniae [27] = test: Antimicrobial activity against drug-resistant Streptococcus pneumoniae isolate 1635 after 14 passages with azithromycin measured after 10 antibiotic-free subculture by multi-step resistance selection technique; method in brief: as §1
Streptococcus pneumoniae [28] = test: Antimicrobial activity against drug-resistant Streptococcus pneumoniae isolate 1077 by NCCLS M7-A7 method
Streptococcus pneumoniae [29] = test: Antimicrobial activity against drug-resistant Streptococcus pneumoniae isolate 3009 after 19 passages with moxifloxacin measured after 10 antibiotic-free subculture by multi-step resistance selection technique; method in brief: as §1
Streptococcus pneumoniae [30] = test: Antimicrobial activity against drug-resistant Streptococcus pneumoniae isolate 3009 after 21 passages with gemifloxacin measured after 10 antibiotic-free subculture by multi-step resistance selection technique; method in brief: as §1
Streptococcus pneumoniae [31] = test: Antimicrobial activity against drug-resistant Streptococcus pneumoniae isolate 37 by NCCLS M7-A7 method
Streptococcus pneumoniae [32] = test: Antimicrobial activity against drug-resistant Streptococcus pneumoniae isolate 3243 after 29 passages with Telithromycin measured after 10 antibiotic-free subculture by multi-step resistance selection technique; method in brief: as §1
Streptococcus pneumoniae [33] = test: Antimicrobial activity against drug-resistant Streptococcus pneumoniae isolate 3009 after 25 passages with clarithromycin measured after 10 antibiotic-free subculture by multi-step resistance selection technique
Streptococcus pneumoniae [34] = test: Antimicrobial activity against drug-resistant Streptococcus pneumoniae isolate 3413 after 50 passages by multi-step resistance selection technique; method in brief: as §2
Streptococcus pneumoniae [35] = test: Antimicrobial activity against drug-resistant Streptococcus pneumoniae isolate 1076 after 50 passages by multi-step resistance selection technique
Method in brief: (§3)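 Daily serial passage in subinhibitory drug levels in 1 ml cation-adjusted Mueller-Hinton broth with 5% lysed horse blood; fresh broth for tigecycline. Each day, 10 μl were taken from the tube one to two dilutions below the MIC whose turbidity matched the growth control, and used to set the next MIC. […] MIC by macrodilution.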

Streptococcus pneumoniae [36] = test: Antimicrobial activity against drug-resistant Streptococcus pneumoniae isolate 24 after 50 passages by multi-step resistance selection technique; method in brief: as §2
Streptococcus pneumoniae [37] = test: Antimicrobial activity against drug-resistant Streptococcus pneumoniae isolate 1077 after 50 passages by multi-step resistance selection technique; method in brief: as §2
Streptococcus pneumoniae [38] = test: Antimicrobial activity against drug-resistant Streptococcus pneumoniae isolate 37 after 50 passages by multi-step resistance selection technique
Method in brief: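 Daily serial passage in broth at subinhibitory drug levels: 1 ml cation-adjusted Mueller-Hinton broth with 5% lysed horse blood; fresh broth for tigecycline. Each day 10 μl inoculum taken from the tube one to two dilutions below MIC matching growth-control turbidity, used to set next MIC.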

Streptococcus pneumoniae [39] = test: Antimicrobial activity against drug-resistant Streptococcus pneumoniae isolate 3243 after 50 passages by multi-step resistance selection technique; method in brief: as §3
Streptococcus pneumoniae [40] = test: Antimicrobial activity against drug-resistant Streptococcus pneumoniae isolate 3274 after 50 passages by multi-step resistance selection technique; method in brief: as §2

| SMILES | MIC (Streptococcus pneumoniae [1]) [µg/mL] | MIC (Streptococcus pneumoniae [2]) [µg/mL] | MIC (Streptococcus pneumoniae [3]) [µg/mL] | MIC (Streptococcus pneumoniae [4]) [µg/mL] | MIC (Streptococcus pneumoniae [5]) [µg/mL] | MIC (Streptococcus pneumoniae [6]) [µg/mL] | MIC (Streptococcus pneumoniae [7]) [µg/mL] | MIC (Streptococcus pneumoniae [8]) [µg/mL] | MIC (Streptococcus pneumoniae [9]) [µg/mL] | MIC (Streptococcus pneumoniae [10]) [µg/mL] | MIC (Streptococcus pneumoniae [11]) [µg/mL] | MIC (Streptococcus pneumoniae [12]) [µg/mL] | MIC (Streptococcus pneumoniae [13]) [µg/mL] | MIC (Streptococcus pneumoniae [14]) [µg/mL] | MIC (Streptococcus pneumoniae [15]) [µg/mL] | MIC (Streptococcus pneumoniae [16]) [µg/mL] | MIC (Streptococcus pneumoniae [17]) [µg/mL] | MIC (Streptococcus pneumoniae [18]) [µg/mL] | MIC (Streptococcus pneumoniae [19]) [µg/mL] | MIC (Streptococcus pneumoniae [20]) [µg/mL] | other results |
| --- | --- | --- | --- | --- | --- | --- | --- | --- | --- | --- | --- | --- | --- | --- | --- | --- | --- | --- | --- | --- | --- |
| CC[C@H]1OC(=O)[C@H](C)C(=O)[C@H](C)[C@@H](O[C@@H]2O[C@H](C)C[C@H](N(C)C)[C@H]2O)[C@](C)(OC)C[C@@H](C)C(=O)[C@H](C)[C@H]2N(CCCCn3cnc(-c4cccnc4)c3)C(=O)O[C@]12C [TELITHROMYCIN] | 0.125 (≈ 0.154 µM) | 8 (≈ 9.85 µM) | 0.016 (≈ 0.0197 µM) | 0.125 (≈ 0.154 µM) | 0.008 (≈ 0.00985 µM) | 0.004 (≈ 0.00493 µM) | 0.06 (≈ 0.0739 µM) | 0.004 (≈ 0.00493 µM) | 0.125 (≈ 0.154 µM) | 1 (≈ 1.23 µM) | 0.25 (≈ 0.308 µM) | 0.25 (≈ 0.308 µM) | 0.008 (≈ 0.00985 µM) | 0.016 (≈ 0.0197 µM) | 0.06 (≈ 0.0739 µM) | 0.25 (≈ 0.308 µM) | 0.004 (≈ 0.00493 µM) | 0.016 (≈ 0.0197 µM) | 0.004 (≈ 0.00493 µM) | 0.06 (≈ 0.0739 µM) | MIC (Streptococcus pneumoniae [21]): 0.06 µg/mL (≈ 0.0739 µM); MIC (Streptococcus pneumoniae [22]): 16 µg/mL (≈ 19.7 µM); MIC (Streptococcus pneumoniae [23]): 0.06 µg/mL (≈ 0.0739 µM); MIC (Streptococcus pneumoniae [24]): 0.03 µg/mL (≈ 0.0369 µM); MIC (Streptococcus pneumoniae [25]): 0.016 µg/mL (≈ 0.0197 µM); MIC (Streptococcus pneumoniae [26]): 0.03 µg/mL (≈ 0.0369 µM); MIC (Streptococcus pneumoniae [27]): 0.004 µg/mL (≈ 0.00493 µM); MIC (Streptococcus pneumoniae [28]): 0.004 µg/mL (≈ 0.00493 µM); MIC (Streptococcus pneumoniae [29]): 0.008 µg/mL (≈ 0.00985 µM); MIC (Streptococcus pneumoniae [30]): 0.03 µg/mL (≈ 0.0369 µM); MIC (Streptococcus pneumoniae [31]): 0.25 µg/mL (≈ 0.308 µM); MIC (Streptococcus pneumoniae [32]): 0.06 µg/mL (≈ 0.0739 µM); MIC (Streptococcus pneumoniae [33]): 0.06 µg/mL (≈ 0.0739 µM) |
| CO/N=C1\CN(c2nc3c(cc2F)c(=O)c(C(=O)O)cn3C2CC2)CC1CN (stereo not drawn) [GEMIFLOXACIN] | 0.125 (≈ 0.321 µM) | 0.03 (≈ 0.077 µM) | 0.03 (≈ 0.077 µM) | 0.25 (≈ 0.642 µM) | 0.06 (≈ 0.154 µM) | 0.016 (≈ 0.0411 µM) | 0.016 (≈ 0.0411 µM) | 0.016 (≈ 0.0411 µM) | 0.016 (≈ 0.0411 µM) | 0.5 (≈ 1.28 µM) | 0.016 (≈ 0.0411 µM) | 0.03 (≈ 0.077 µM) | 0.03 (≈ 0.077 µM) | 1 (≈ 2.57 µM) | 0.03 (≈ 0.077 µM) | 0.5 (≈ 1.28 µM) | 2 (≈ 5.14 µM) | 0.06 (≈ 0.154 µM) | 0.25 (≈ 0.642 µM) | 0.03 (≈ 0.077 µM) | MIC (Streptococcus pneumoniae [34]): 0.016 µg/mL (≈ 0.0411 µM); MIC (Streptococcus pneumoniae [35]): 0.5 µg/mL (≈ 1.28 µM); MIC (Streptococcus pneumoniae [36]): 0.03 µg/mL (≈ 0.077 µM); MIC (Streptococcus pneumoniae [37]): 1 µg/mL (≈ 2.57 µM); MIC (Streptococcus pneumoniae [21]): 0.06 µg/mL (≈ 0.154 µM); MIC (Streptococcus pneumoniae [22]): 0.016 µg/mL (≈ 0.0411 µM); MIC (Streptococcus pneumoniae [23]): 1 µg/mL (≈ 2.57 µM); MIC (Streptococcus pneumoniae [24]): 0.016 µg/mL (≈ 0.0411 µM); MIC (Streptococcus pneumoniae [25]): 0.016 µg/mL (≈ 0.0411 µM); MIC (Streptococcus pneumoniae [26]): 0.03 µg/mL (≈ 0.077 µM); MIC (Streptococcus pneumoniae [38]): 0.016 µg/mL (≈ 0.0411 µM); MIC (Streptococcus pneumoniae [27]): 0.03 µg/mL (≈ 0.077 µM); MIC (Streptococcus pneumoniae [28]): 0.25 µg/mL (≈ 0.642 µM); MIC (Streptococcus pneumoniae [29]): 0.125 µg/mL (≈ 0.321 µM); MIC (Streptococcus pneumoniae [39]): 0.06 µg/mL (≈ 0.154 µM); MIC (Streptococcus pneumoniae [40]): 0.06 µg/mL (≈ 0.154 µM); MIC (Streptococcus pneumoniae [30]): 2 µg/mL (≈ 5.14 µM); MIC (Streptococcus pneumoniae [31]): 0.016 µg/mL (≈ 0.0411 µM); MIC (Streptococcus pneumoniae [32]): 0.03 µg/mL (≈ 0.077 µM); MIC (Streptococcus pneumoniae [33]): 0.03 µg/mL (≈ 0.077 µM) |
